# Hits are enriched below; roughly 2.4% of the tested compounds scored in any of these assays.
# TDP2 inh – TDP2 (human) inhibition, absorbance primary screen; AID 720702; inhibition, % at 12.8 µM; O95551; 0.34% of 370,000 active; recombinant TDP2, T5PNP hydrolysis, p-nitrophenol absorbance 415 nm;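 active means inhibition above the mean of all tested compounds plus 3 SD, set per campaign, cut at about 25% in these data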;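 further: 0% = DMSO with enzyme and 100% = buffer with substrate but no TDP2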
# Target sequence (O95551 whole entry, looked up): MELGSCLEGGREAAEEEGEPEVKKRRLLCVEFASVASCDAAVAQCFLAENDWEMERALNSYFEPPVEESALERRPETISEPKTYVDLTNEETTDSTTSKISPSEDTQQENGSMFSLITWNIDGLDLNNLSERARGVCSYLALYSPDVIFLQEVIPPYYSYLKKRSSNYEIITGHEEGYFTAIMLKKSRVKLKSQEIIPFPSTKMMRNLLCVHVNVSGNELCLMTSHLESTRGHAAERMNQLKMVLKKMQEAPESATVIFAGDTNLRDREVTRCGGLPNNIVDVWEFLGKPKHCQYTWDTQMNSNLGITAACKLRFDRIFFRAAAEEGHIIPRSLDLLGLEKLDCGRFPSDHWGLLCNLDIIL
#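 System: recombinant human TDP2 / Amount: 120 nM TDP2 per well / Also added: 5 mM T5PNP chromogenic substrate / Doses: 12.8 µM single point, 1% DMSO / Incubation: 2 h at 37 °C / Detection: p-Nitrophenol epi absorbance / Evaluation: % inhibition relative to enzyme-containing and enzyme-free wells / Repeats: singlicate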
# TCR-CD3 inh – inhibitors of human TCR-CD3 interaction; TAMRA-labeled TCR probe fluorescence, biochemical; inhibition, % at 9.4 µM; 0.37% of 360,000 active; in the data active means inhibition above about 19%;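 further: recombinant mutant TCR 2C K166C tagged with TAMRA read by polarization; 0% = receptor in buffer alone and 100% = receptor with positive control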
# SIAE inh – blocks human sialic acid acetylesterase; SIAE FP-Rh probe binding, fluorescence polarization; Q9HAT2; 0.69% of 370,000 active; AID 1053197; inhibition, % at 9.66 µM;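 active means inhibition above a cutoff: mean of compounds within the control limits plus 3 SD of those, cut at about 17% in these data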;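 further: 0% = plate median of compound wells and 100% = probe without SIAE protein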
# PAD4 inh – inhibitors of human PAD4; recombinant PAD4, RCA probe fluorescence polarization; inhibition, % at 6.36 µM; 0.41% of 330,000 active;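 active means percent inhibition above a cutoff equal to the mean of all tested compounds plus 3 SD, cut at about 15% in these data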;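 further: 0% = PAD4 with RCA probe and DMSO and 100% = probe without PAD4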
# Apaf1 inhib – human Apaf-1 inhibition | O14727 | reconstituted apoptosome caspase-3 activity, DEVD-Rh110 fluorescence | inhibition, % at 20 µM | 0.71% of 330,000 active; active means inhibition of at least 40% at 20 µM;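 further: plate controls were DMSO wells for no effect and DEVD-CHO caspase inhibitor wells for full effect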
#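 System: Apoptosome proteins | Medium: Hepes pH 7.5 with detergent and BSA | Also added: Cytochrome c trigger plus (Z-DEVD)2-Rh110 caspase-3 substrate | Incubation: 30 min compound preincubation, 50 min activation, room temperature | Detection: Rhodamine 110 fluorescence at Ex 480/Em 540 nm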
# GSTO1 counter – GSTO1 inhibition, counter-screen for RBBP9 inhibitors; P78417; recombinant GSTO1, activity-based probe fluorescence polarization; inhibition, % at 5.96 µM; 1.1% of 300,000 active; AID 1974;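 active means inhibition above the campaign mean inhibition plus 3 SD, cut at about 35% in these data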;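 further: 0% = GSTO1-1 with DMSO and 100% = wells lacking GSTO1-1 enzyme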
# Target sequence (P78417 whole entry, looked up): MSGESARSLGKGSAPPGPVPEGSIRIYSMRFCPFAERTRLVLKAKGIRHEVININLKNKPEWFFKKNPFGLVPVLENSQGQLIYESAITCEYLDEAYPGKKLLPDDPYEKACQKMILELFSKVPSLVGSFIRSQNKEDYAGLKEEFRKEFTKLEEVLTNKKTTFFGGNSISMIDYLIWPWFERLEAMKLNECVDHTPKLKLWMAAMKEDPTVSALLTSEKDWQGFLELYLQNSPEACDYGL
# PAD4 confirm – confirmation of human PAD4 inhibitors; shares compounds with PAD4 inh; recombinant PAD4, RCA probe fluorescence polarization; inhibition, % at 6.36 µM; 28% of 1,200 active; AID 488796;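 active means mean inhibition across replicates above the hit cutoff set by the earlier primary screen, cut at about 15% in these data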;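 further: inhibitors block active-site labeling by the probe so polarization falls; 0% = PAD4 with probe and DMSO and 100% = probe without PAD4 enzyme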
# An asterisk follows results filed as active; . = no result shown.
SMILES,TDP2 inh,TCR-CD3 inh,SIAE inh,PAD4 inh,Apaf1 inhib,GSTO1 counter,PAD4 confirm
COc1ccc(S(=O)(=O)Nc2ccccc2C(=O)Nc2nc(-c3ccc(F)cc3)cs2)cc1OC,6.4,-2.4,-7.7,-6.0,0.1,-17.3,.
O=C(COc1ccccc1[N+](=O)[O-])N1CCN(S(=O)(=O)c2ccccc2)CC1,3.2,2.7,-3.6,3.5,0.5,-1.4,.
CCCCN(CC)c1nc(N)c(C#N)c(CC#N)c1C#N,-0.2,-4.0,4.6,-8.6,19.0,4.8,.
CS(=O)(=O)c1cccc(C(=O)NCc2ccccc2)c1,6.3,-0.3,5.4,34.7*,-9.2,-0.5,4.6
O=C1c2cccc(O)c2C(=O)c2c(O)cccc21,.,.,.,-4.1,1.3,20.1,.
CCN(CC)S(=O)(=O)c1ccc2c(c1)c(=O)c(C(=O)N1CCN(c3ccccn3)CC1)cn2C,-0.3,-6.3,-0.1,20.0*,5.2,-0.5,-4.3
COc1ccc(CCNC(=O)c2c[nH]c3ccc(F)cc3c2=O)cc1OC,1.7,-1.2,-6.1,83.2*,-0.6,4.0,3.5
O=C1C(=O)N(c2ccc(O)cc2)C(c2ccccc2[N+](=O)[O-])/C1=C(\O)c1ccccc1 (stereo not drawn),-9.8,-7.0,3.4,23.6*,-3.3,2.7,1.8
CN(C)c1cccc(C(=O)NCc2ccccc2)c1,-6.2,8.8,-1.0,1.9,-7.7,8.6,.
COc1ccc(CC(=O)N2CCN=C2SC)cc1,2.3,-5.7,-3.0,28.0*,-6.5,7.9,4.1
O=C(c1ccc(Cl)c(S(=O)(=O)N2CCc3ccccc32)c1)N1CCN(c2ccccc2O)CC1,-0.1,-4.9,1.9,-0.8,9.8,.,.
COc1ccc(-c2nnc(SCc3cccc(F)c3)n2-c2ccccc2)cc1,-5.0,.,-1.5,.,.,.,.
CCCNc1nc(OC(C(F)(F)F)C(F)(F)F)nc(OC(C(F)(F)F)C(F)(F)F)n1,-4.7,-8.3,-1.3,0.9,-9.1,0.8,.
COc1cccc(N/N=C/c2cccc(Br)c2O)c1,3.2,0.3,12.1,-1.6,3.6,13.2,.
C/C(=C\C(=O)c1ccc(F)cc1)Nc1ccc(N2CCOCC2)cc1,21.0,4.8,7.5,39.1*,20.5,7.5,7.0
O=C(O)CCC(=O)Nc1ccc(SSc2ccc(NC(=O)CCC(=O)O)cc2)cc1,4.2,-5.3,-5.0,55.5*,-7.8,17.9,50.0*
Cn1c(SCC(=O)N/N=C/C=C\c2ccco2)nc2ccccc21,-4.2,17.4,6.3,-5.3,-1.7,-5.1,.
Fc1ccc(Cn2c(SCc3ccc(F)c(C(F)(F)F)c3)nnc2C(F)(F)F)cc1,-7.6,1.5,3.9,23.2*,21.3,6.0,-2.6
COc1cc(OC)c(N(C)S(=O)(=O)c2cccc(C(=O)Nc3nc(C)cs3)c2)cc1Cl,-1.9,4.7,-10.6,0.1,0.2,.,.
CCOC(=O)[C@H]1[C@H]2COc3cc(OC)ccc3[C@@H]2N2C(=O)c3cc(C)ccc3NC(=O)[C@@]12C,4.0,9.3,11.6,16.0*,11.9,1.9,9.4
CC1(C)Cc2ccccc2C(CSc2ccccc2C(=O)O)=N1,1.1,0.9,5.8,20.3*,27.0,12.2,20.1*
COc1cc(C2Nc3ccc4ncccc4c3C3=C2C(=O)CCC3)cc(OC)c1O (stereo not drawn),-1.3,5.3,-0.1,2.8,3.5,14.8,.
O=C(O)c1ccccc1Sc1c([N+](=O)[O-])cc(C(F)(F)F)cc1[N+](=O)[O-],-5.7,1.2,3.9,45.0*,-2.7,36.1*,25.8*
NC1=C(c2ccc([N+](=O)[O-])cc2)C(=O)CO1,-14.2,-1.2,2.9,-0.8,-4.0,-4.0,.
O=C1c2ccc(-c3ccc(F)cc3OCc3ccccc3)cc2S(=O)(=O)c2cccc(C(=O)N3CCCC3)c21,.,.,.,16.6*,15.9,.,14.9*
SMILES,TDP2 inh,TCR-CD3 inh,SIAE inh,PAD4 inh,Apaf1 inhib,GSTO1 counter,PAD4 confirm
O=C1CSC(c2ccccc2O)N1Cc1ccccc1 (stereo not drawn),-15.5,-4.0,-4.2,40.5*,5.4,4.6,0.3
CCn1c2ccccc2c2nnc(SCC(N)=O)nc21,-9.4,-1.1,-1.1,-1.2,-4.0,-2.2,.
CC(C)N1CCC1(C)C(=O)Nc1cccc2ccccc12 (stereo not drawn),-0.3,-3.1,2.4,.,.,.,.
CCN(CC)c1cccc(OC2=NS(=O)(=O)c3ccccc32)c1,-3.2,52.8*,30.6*,64.6*,2.7,17.3,-4.1
C/C(=N\NC(=O)C(=O)Nc1cccc(Cl)c1C)c1ccncc1,-13.9,3.1,2.5,25.4*,0.3,4.5,2.0
CC(=O)NCCOC(=O)Nc1sc(=S)n(C)c1C,-1.2,-0.3,-3.2,0.8,-9.1,-4.7,.
CCN(CC)C(=O)C1=C(C)N(Cc2ccc(C(C)(C)C)cc2)C(=O)C(CC(=O)NCc2ccco2)C1 (stereo not drawn),-7.9,5.3,-0.3,.,.,.,.
NS(=O)(=O)c1ccc(NC(=S)NCc2ccc(Cl)cc2)cc1,5.5,3.5,-9.4,20.0*,7.4,0.4,6.5
O=C1/C(=C/c2ccc(O)c([N+](=O)[O-])c2)SC(=S)N1Cc1ccccc1,10.9,1.4,2.7,-7.4,-0.8,-0.5,.
CNC(=S)N1N=C(c2cccs2)CC1c1ccc(OC)cc1 (stereo not drawn),-0.2,7.7,-10.9,-1.3,-2.2,4.9,.
COc1ccc(S[C@@H](CCN2CC[C@H](NC(=O)OCc3ccccc3)CCC2=O)c2ccccc2)cc1,1.5,8.7,5.2,-2.4,36.8,.,.
Nn1c(SCC(=O)Nc2nc3ccccc3s2)nncc1=O,7.7,9.2,-1.1,21.8*,-10.1,16.6,38.7*
COc1cccc(NC(=O)c2ccccc2-c2ccccc2C(=O)O)c1,-1.1,-0.5,8.7,18.1*,4.4,-2.5,-0.5
O=C1c2ccc3c4c(ccc(c24)C(=O)N1c1cccc(O)c1)C(=O)N(c1cccc(O)c1)C3=O,5.2,2.5,2.5,17.6*,20.6,33.8,37.6*
Cc1ccc2nc(NCCCN3CCOCC3)c(C=NCCCN3CCOCC3)c(=O)n2c1,-0.7,3.5,1.4,.,.,.,.
Cc1cccc(N2C(=O)c3cccc4c(N)ccc(c34)C2=O)c1,-4.0,16.4,11.1,27.1*,-2.1,9.5,22.2*
